{"data": "Measured values gathered from unrelated publications", "target": "Maternal embryonic leucine zipper kinase (MELK, Homo sapiens, UniProt Q14680)", "note": "Each line is one published result; the experiments were not run side by side."}
{"SMILES": "CC#CC(=O)N1CCC[C@H]1c1nc(-c2ccc(C(=O)Nc3ccccn3)cc2)c2c(N)nccn12", "effect on": "enzyme activity", "action": "inhibitor", "concentration": "1 µM", "quantity": "inhibition", "result": "41%"}
{"SMILES": "C[C@H]1CC[C@H](n2c3cnccc3c3cnc(Nc4ccc5c(n4)CCN(C(=O)CO)C5)nc32)CC1", "effect on": "cell-free assay", "concentration": "1 µM", "quantity": "remaining signal", "result": "24%"}
{"SMILES": "C1=C/COCc2cc(ccc2OCCN2CCCC2)Nc2nccc(n2)-c2cccc(c2)COC/1", "effect on": "binding", "concentration": "0.1 µM", "quantity": "remaining binding", "result": "84%"}
{"SMILES": "CN1CCN(C(=O)c2ccc(NC(=O)Nc3ccc(N(C)c4ccnc(Nc5ccc(CS(C)(=O)=O)cc5)n4)cc3)cc2)CC1", "effect on": "binding", "concentration": "1 µM", "quantity": "remaining binding", "result": "81%"}
{"SMILES": "COc1ccc2oc(-c3ccc4nc(N)oc4c3)c/c(=N\\c3ccccc3NC(=O)CCN)c2c1", "effect on": "binding", "concentration": "1 µM", "quantity": "remaining binding", "result": "99%"}
{"SMILES": "CCCCC(=O)Nc1ccc(-c2ccc3ncn(CCC)c(=O)c3c2)cn1", "effect on": "binding", "technique": "competition with immobilised ligand", "concentration": "0.5 µM", "quantity": "remaining binding", "result": "86%"}
{"SMILES": "C#Cc1cc(-c2cc(Nc3nc(N[C@@H](C)c4ccc(F)cn4)ncc3Cl)n[nH]2)ccc1C=O", "effect on": "enzyme activity", "action": "inhibitor", "concentration": "0.2 µM", "quantity": "inhibition", "result": "34.3%"}
{"SMILES": "CO[C@@H]1[C@H](N(C)C(=O)c2ccccc2)C[C@H]2O[C@]1(C)n1c3ccccc3c3c4c(c5c6ccccc6n2c5c31)C(=O)NC4", "effect on": "enzyme activity", "action": "inhibitor", "concentration": "1 µM", "quantity": "inhibition", "result": "60%"}
